Reference: ChEMBL document CHEMBL4715695, “Adamantyl-tethered-biphenylic compounds induce apoptosis in cancer cells by targeting Bcl homologs” (Bioorg Med Chem Lett, 2016)
Activity calls are given as the source filed them. The calls are words filed in the database; no cut-off is given here.

What was measured:
L02 = experiment: Cytotoxicity against human L02 cells assessed as reduction in cell viability measured upto 72 hrs by MTT assay; format: cell-based; conditions: l02, 72 h
HepG2 [1] = experiment: Cytotoxicity against human HepG2 cells assessed as reduction in cell viability measured upto 72 hrs by MTT assay; format: functional, cell-based; conditions: for IC50: HepG2, 72 h
In short: (§1)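 HCC cells plated at 2.5 × 10^4/mL in triplicate and exposed to a range of compound concentrations. Proliferation was read by MTT at 24, 48 and 72 h.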

Huh-7 = experiment: Cytotoxicity against human HuH-7 cells assessed as reduction in cell viability measured upto 72 hrs by MTT assay; format: functional, cell-based; conditions: dose 10-50 µM, time hrs <=72; in short: as §1
Hep 3B2 = experiment: Cytotoxicity against human Hep3B cells assessed as reduction in cell viability measured upto 72 hrs by MTT assay; format: functional, cell-based; conditions: dose 10-50 µM, time hrs <=72; in short: as §1
HepG2 [2] = experiment: Induction of apoptosis in human HepG2 cells assessed as decrease in survivin measured upto 48 hrs by Western blot analysis; format: functional, cell-based; conditions: time hrs <=48
In short: (§2)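 Lysates of compound-treated HepG2 cells were immunoblotted for procaspase-3, PARP, survivin and cyclin D1. Full-length PARP is 116 kDa; cleavage yields 85 and 24 kDa fragments.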

MDA-MB-231 [3] = experiment: Induction of apoptosis in human MBA-MB-231 cells assessed as upregulation of Bcl-xl expression measured upto 48 hrs by Western blot analysis; format: functional, cell-based; conditions: time hrs <=48, in the assay text read “downregulation” for “upregulation”
In short: (§3)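 Bcl-2 and Bcl-xL levels in MDA-MB-231 cells after compound treatment were assessed by western blot, with β-actin as loading control.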

MDA-MB-231 [4] = experiment: Induction of apoptosis in human MBA-MB-231 cells assessed as upregulation of Bcl-2 expression measured upto 48 hrs by Western blot analysis; format: functional, cell-based; conditions: time hrs <=48, TDE = time-dependent effect, in the assay text read “downregulation” for “upregulation”; in short: as §3
HepG2 [5] = experiment: Induction of apoptosis in human HepG2 cells assessed as upregulation of Bcl-2 expression measured upto 48 hrs by Western blot analysis; format: functional, cell-based; conditions: time hrs <=48, in the assay text read “downregulation” for “upregulation”, TDE = time-dependent effect
In short: (§4)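 HepG2 cells were exposed to compound and harvested at 0, 12, 18, 24 and 48 h. Bcl-2 and Bcl-xL levels were detected by western blot, with β-actin as loading control.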

HepG2 [6] = experiment: Induction of cell cycle arrest in human HepG2 cells assessed as increase in accumulation of SubG1 phase incubated for 48 hrs by propidium iodide staining based flow cytometry analysis; format: functional; conditions: dose 10-40 µM
In short: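 HepG2 cells were treated at 0, 10, 20 and 40 µM for 48 h, then ethanol-fixed and stained with propidium iodide. Cell cycle distribution, including the subG1 fraction, was analysed by flow cytometry.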

HepG2 [7] = experiment: Antiproliferative activity in human HepG2 cells transfected with Bcl2 siRNA assessed as reduction in cell growth at 10 to 50 uM incubated for 24 hrs by MTT assay; format: functional, cell-based; conditions: dose 10-50 µM
In short: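 HepG2 cells were transfected with Bcl-2 siRNA, with control siRNA-transfected cells as the comparator. Cells were then exposed to graded compound doses, and proliferation was measured by MTT.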

HepG2 [8] = experiment: Induction of apoptosis in human HepG2 cells assessed as upregulation of Bcl-xl expression measured upto 48 hrs by Western blot analysis; format: functional, cell-based; conditions: time hrs <=48, in the assay text read “downregulation” for “upregulation”, TDE = time-dependent effect; in short: as §4
HepG2 [9] = experiment: Induction of apoptosis in human HepG2 cells assessed as increase in PARP cleavage measured upto 48 hrs by Western blot analysis; format: functional, cell-based; conditions: time hrs <=48, TDE = time-dependent effect; in short: as §2
HepG2 [10] = experiment: Induction of apoptosis in human HepG2 cells assessed as increase in pro-caspase 3 activation measured upto 48 hrs by Western blot analysis; format: functional, cell-based; conditions: time hrs <=48, TDE = time-dependent effect; in short: as §2
HepG2 [11] = experiment: Induction of apoptosis in human HepG2 cells assessed as decrease in cyclin-D1 measured upto 48 hrs by Western blot analysis; format: functional, cell-based; conditions: time hrs <=48; in short: as §2
HepG2 [12] = experiment: Induction of apoptosis in human HepG2 cells assessed as decrease in full length PARP measured upto 48 hrs by Western blot analysis; format: functional, cell-based; conditions: time hrs <=48, TDE = time-dependent effect; in short: as §2

Compound	Activity (L02)	IC50 (HepG2 [1])	other results
COc1ccc(-c2ccccc2C)cc1C12CC3CC(CC(C3)C1)C2	Non-Toxic	49.1 µM	–
COc1ccc(-c2ccc(Cl)c(C(F)(F)F)c2)cc1C12CC3CC(CC(C3)C1)C2	Non-Toxic	> 50 µM	–
COc1ccc(-c2ccccc2C#N)cc1C12CC3CC(CC(C3)C1)C2	Non-Toxic	> 50 µM	–
COc1ccc(-c2cccc(Cl)c2)cc1C12CC3CC(CC(C3)C1)C2	Non-Toxic	–	–
COc1ccc(-c2cccc3ccccc23)cc1C12CC3CC(CC(C3)C1)C2	Non-Toxic	46.2 µM	–
COc1cccc(-c2ccc(OC)c(C34CC5CC(CC(C5)C3)C4)c2)c1	Non-Toxic	> 50 µM	–
COc1ccc(-c2ccccc2)cc1C12CC3CC(CC(C3)C1)C2	Non-Toxic	> 50 µM	–
CC1(C)CCC(c2ccc(Cl)cc2)=C(CN2CCN(c3ccc(C(=O)NS(=O)(=O)c4ccc(N[C@H](CCN5CCOCC5)CSc5ccccc5)c(S(=O)(=O)C(F)(F)F)c4)cc3)CC2)C1	–	–	Activity (HepG2 [1]; time hrs <=72): Dose-dependent effect; Activity (Huh-7): Dose-dependent effect; Activity (Hep 3B2): Dose-dependent effect
COc1ccc(-c2cccc(O)c2)cc1C12CC3CC(CC(C3)C1)C2	Non-Toxic	26.1 µM	Activity (HepG2 [2]): Active; Activity (MDA-MB-231 [3]): Active; Activity (MDA-MB-231 [4]): Tde; Activity (HepG2 [5]): Tde; Activity (HepG2 [6]): Dose-dependent effect; inhibition (HepG2 [7]): inactive; Activity (HepG2 [8]): Tde; Activity (HepG2 [9]): Tde; Activity (HepG2 [10]): Tde; Activity (HepG2 [11]): Active; Activity (HepG2 [12]): Tde
COc1ccc(-c2ccccc2Cl)cc1C12CC3CC(CC(C3)C1)C2	Toxic	21.9 µM	–
COc1ccc(-c2c(F)cc(F)c(OC)c2F)cc1C12CC3CC(CC(C3)C1)C2	Non-Toxic	> 50 µM	–
COc1ccc(-c2ccc(C(=O)N3CCCCC3)cc2)cc1C12CC3CC(CC(C3)C1)C2	Non-Toxic	> 50 µM	–
COc1ccc(-c2ccc(C(F)(F)F)cc2)cc1C12CC3CC(CC(C3)C1)C2	Non-Toxic	> 50 µM	–
COc1ccc(-c2ccccc2F)cc1C12CC3CC(CC(C3)C1)C2	Non-Toxic	> 50 µM	–
COc1ccc(C2=Cc3ccccc3C2)cc1C12CC3CC(CC(C3)C1)C2	Toxic	6.9 µM	–
